This is an account of results in ChEMBL document CHEMBL1141860, “Synthesis and monoamine transporter affinity of 3-aryl substituted trop-2-enes” (Bioorg Med Chem Lett, 2005).

Assay [1] has as its target Sodium-dependent noradrenaline transporter (Homo sapiens, UniProt P23975). Kind of assay: Displacement of [3H]nisoxetine from human NET. In outline:
(§1)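 Competitive radioligand binding at human transporters. The tritiated standard ligand matched each transporter: WIN-35,428 for DAT, citalopram for SERT, and nisoxetine for NET.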
In general terms: Displacement assays read how much labelled ligand stays bound in the presence of the test substance.

In assay [2] the target is Monoamine transporters; Norepinephrine & dopamine (Homo sapiens) (UniProt Q01959+P23975). Kind of assay: Selectivity for human DAT over human NET. In kind it is protein assay.
Assay [3] addresses Monoamine transporters; serotonin & dopamine (Homo sapiens) (UniProt P31645+Q01959). Kind of assay: Selectivity for human DAT over human SERT. The class given is protein assay.
The target of assay [4] is Sodium-dependent serotonin transporter (Homo sapiens, UniProt P31645). Kind of assay: Displacement of [3H]Citalopram from human SERT. In outline:
as §1

The target in assay [5] is Sodium-dependent dopamine transporter (Homo sapiens, UniProt Q01959). Kind of assay: Displacement of [3H]WIN-35428 from human DAT.
Assay [6] deals with Serotonin and norepinephrine transporters (SERT/NET) (Homo sapiens) (UniProt P31645+P23975). Kind of assay: Selectivity for human SERT over human NET. In kind it is protein assay.

pIC50: −log10 of the molar value.

Sodium-dependent noradrenaline transporter, sequence (P23975 whole entry): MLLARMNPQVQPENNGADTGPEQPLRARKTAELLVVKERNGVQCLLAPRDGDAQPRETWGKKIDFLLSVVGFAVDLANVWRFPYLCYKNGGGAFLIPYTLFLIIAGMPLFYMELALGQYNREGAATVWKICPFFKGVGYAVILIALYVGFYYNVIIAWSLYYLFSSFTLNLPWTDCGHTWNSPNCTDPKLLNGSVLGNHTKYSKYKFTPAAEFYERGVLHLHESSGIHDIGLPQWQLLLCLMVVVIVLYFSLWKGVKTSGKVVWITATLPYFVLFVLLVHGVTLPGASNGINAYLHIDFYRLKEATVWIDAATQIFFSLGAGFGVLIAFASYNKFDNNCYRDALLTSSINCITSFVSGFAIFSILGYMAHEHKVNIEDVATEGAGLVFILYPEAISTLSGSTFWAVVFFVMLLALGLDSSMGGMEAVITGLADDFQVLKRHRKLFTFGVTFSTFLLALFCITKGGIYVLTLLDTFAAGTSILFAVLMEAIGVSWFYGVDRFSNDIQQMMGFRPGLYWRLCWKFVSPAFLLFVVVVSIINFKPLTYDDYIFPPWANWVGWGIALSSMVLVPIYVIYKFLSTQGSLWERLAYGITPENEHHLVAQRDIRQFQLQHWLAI
Monoamine transporters; Norepinephrine & dopamine (Homo sapiens), sequence (P23975 whole entry, looked up): as the sequence (P23975 whole entry) above
Monoamine transporters; Norepinephrine & dopamine (Homo sapiens), sequence (Q01959 whole entry, looked up): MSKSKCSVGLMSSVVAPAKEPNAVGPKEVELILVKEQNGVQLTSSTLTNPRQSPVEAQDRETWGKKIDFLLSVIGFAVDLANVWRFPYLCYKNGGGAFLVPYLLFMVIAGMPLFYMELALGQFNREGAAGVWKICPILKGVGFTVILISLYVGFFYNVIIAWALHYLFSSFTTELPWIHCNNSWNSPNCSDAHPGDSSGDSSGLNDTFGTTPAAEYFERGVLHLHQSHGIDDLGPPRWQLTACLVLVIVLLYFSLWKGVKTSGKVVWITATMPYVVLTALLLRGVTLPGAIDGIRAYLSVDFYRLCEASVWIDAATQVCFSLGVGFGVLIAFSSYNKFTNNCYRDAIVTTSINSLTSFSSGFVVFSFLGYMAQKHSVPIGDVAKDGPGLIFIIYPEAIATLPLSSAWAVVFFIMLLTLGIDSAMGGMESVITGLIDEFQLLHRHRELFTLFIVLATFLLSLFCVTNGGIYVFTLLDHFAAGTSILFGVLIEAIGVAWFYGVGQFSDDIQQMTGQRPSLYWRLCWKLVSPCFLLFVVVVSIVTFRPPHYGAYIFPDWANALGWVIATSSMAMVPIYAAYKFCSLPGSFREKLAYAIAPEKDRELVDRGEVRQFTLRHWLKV
Serotonin and norepinephrine transporters (SERT/NET) (Homo sapiens), sequence (P23975 whole entry, looked up): as the sequence (P23975 whole entry) above
Serotonin and norepinephrine transporters (SERT/NET) (Homo sapiens), sequence (P31645 whole entry, looked up): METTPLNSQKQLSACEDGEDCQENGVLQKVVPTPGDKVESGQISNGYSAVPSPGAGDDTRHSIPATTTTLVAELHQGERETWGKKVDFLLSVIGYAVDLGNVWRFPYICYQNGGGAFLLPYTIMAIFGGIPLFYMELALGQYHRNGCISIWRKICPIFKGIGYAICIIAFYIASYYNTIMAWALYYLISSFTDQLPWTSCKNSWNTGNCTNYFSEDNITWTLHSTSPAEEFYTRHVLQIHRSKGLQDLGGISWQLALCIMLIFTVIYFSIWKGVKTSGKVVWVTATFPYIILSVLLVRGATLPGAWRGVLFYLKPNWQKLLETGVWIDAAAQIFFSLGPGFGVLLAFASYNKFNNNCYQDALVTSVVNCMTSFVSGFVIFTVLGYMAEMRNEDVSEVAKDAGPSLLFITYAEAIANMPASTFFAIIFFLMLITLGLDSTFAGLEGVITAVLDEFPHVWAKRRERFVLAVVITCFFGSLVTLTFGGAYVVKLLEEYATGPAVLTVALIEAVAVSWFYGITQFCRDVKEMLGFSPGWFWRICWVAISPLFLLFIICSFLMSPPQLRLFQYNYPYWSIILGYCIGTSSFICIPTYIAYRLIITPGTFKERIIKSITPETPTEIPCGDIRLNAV
Monoamine transporters; serotonin & dopamine (Homo sapiens), sequence (P31645 whole entry, looked up): as above
Monoamine transporters; serotonin & dopamine (Homo sapiens), sequence (Q01959 whole entry, looked up): as the sequence (Q01959 whole entry, looked up) above
Sodium-dependent serotonin transporter, sequence (P31645 whole entry): as the sequence (P31645 whole entry, looked up) above
Sodium-dependent dopamine transporter, sequence (Q01959 whole entry): as the sequence (Q01959 whole entry, looked up) above

Turning to `CN1C2C=C(c3c[nH]c4ccccc34)CC1CC2` (centres undefined), the pIC50 – broadly, −log10 of the IC50, conventionally taken in molar units – in assay [1] was 5.40; in assay [4] it was 7.14; in assay [5], 6.22. Further, the figures for the Ratio IC50 in assay [2], in assay [3] and in assay [6] were 0.15, 8.3 and 0.018, respectively.

On to `C[N+]1(CCl)C2C=C(c3ccccc3-c3ccccc3)CC1CC2` (centres undefined), for which the pIC50 in assay [1] was 5.69; in assay [4] it was 4.79; in assay [5] it was 4.17. Moreover, the Ratio IC50 in assay [2] was found to be 33.2; in assay [3] it was 4.2; in assay [6], 8.

For the molecule `CN1C2C=C(c3ccccc3-c3ccccc3)CC1CC2` (centres undefined), the pIC50 was 5.19 in assay [1] and 5.77 in assay [4]. The Ratio IC50 in assay [2] was 1.44; in assay [3], 5.4; in assay [6], 0.27.

With `CN1C2CCC1CC(O)(C1c3ccccc3-c3ccc(Br)cc31)C2` (centres undefined), the pIC50 in assay [1] was 4.20; in assay [4] it was 5.59; in assay [5], 4.77. Moreover, the results for the Ratio IC50 in assay [2], in assay [3] and in assay [6] were 0.27, 6.5 and 0.041, respectively.

For the molecule `CN1C2C=C(C3c4ccccc4-c4ccccc43)CC1CC2` (centres undefined), the pIC50 in assay [1] is 4.08; in assay [4], 6.16; in assay [5], 5.03. The Ratio IC50 came to 0.113 in assay [2], 13.6 in assay [3] and 0.0083 in assay [6].

For the molecule `CN1C2C=C(c3ccc4c(c3)Cc3ccccc3-4)CC1CC2` (centres undefined), the pIC50 in assay [1] was 5.47; in assay [4] it was 7.84; in assay [5], 6.12. Besides, the results for the Ratio IC50 in assay [2], in assay [3] and in assay [6] were 0.23, 52.2 and 0.0043, respectively.

In the case of `CN1C2CCC1CC(O)(C1c3ccccc3-c3ccccc31)C2` (centres undefined), the pIC50 is 3.80 in assay [1], 4.45 in assay [4] and 6.27 in assay [5]. The Ratio IC50 came to 0.0034 in assay [2], 0.015 in assay [3] and 0.22 in assay [6].

In the case of `CN1C2C=C(c3cccc(-c4ccccc4)c3)CC1CC2` (centres undefined), the figures for the pIC50 in assay [1], in assay [4] and in assay [5] were 4.64, 6.17 and 5.14, respectively. The Ratio IC50 in assay [2] stood at 0.314; in assay [3], 10.8; in assay [6], 0.029.

Regarding `CN1C2CCC1CC(O)(c1ccccc1-c1ccccc1)C2` (centres undefined), the pIC50 in assay [1] is 4.18; in assay [4], 5.60; in assay [5] it was 5.40. Moreover, the Ratio IC50 was 0.06 in assay [2], 1.58 in assay [3] and 0.038 in assay [6].

With `CN1C2CCC1CC(O)(c1cccc(-c3ccccc3)c1)C2` (centres undefined), the pIC50 was 4.38 in assay [1], 5.42 in assay [4] and 4.66 in assay [5]. The Ratio IC50 in assay [2] was 0.53; in assay [3], 5.81; in assay [6] it was 0.091.
